The species entered for test [1] is Cavia porcellus. Briefly: Compound was tested for the inhibition of histamine release from sensitized guinea pig chopped lung upon antigen challenge at 10 ug/mL. The class given is functional. Put shortly:
(§1)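 Guinea pigs sensitized to ovalbumin; lungs taken 3 weeks later, perfused with Tyrode, chopped into 0.5-mm cubes. 100-mg aliquots in Tyrode were preincubated 5 min at 37 °C, then compound or Tyrode and ovalbumin (5 mg in 0.1 mL) were added. Incubation was 15 min at 37 °C with rocking, and supernatant was bioassayed. Unchallenged control gave spontaneous release. Values are % inhibition, mean of ≥4 samples; Student's t-test.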

The species entered for test [2] is Cavia porcellus. Briefly: Inhibition of slow reacting substance of anaphylaxis (SRS-A) release from sensitized guinea pig chopped lung upon antigen challenge at 10 ug/mL. The class given is functional. Put shortly:
as §1

In test [3] the test system is Cavia porcellus. Kind of test: Mean collapse time after pretreatment with compound and mepyramine divided by mean collapse time of mepyramine-dosed control animals at 50 mg/kg po dose. The class given is functional. A digest of the protocol: (§2)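 Modified Herxheimer test in conscious sensitized guinea pigs, 4-5 per group. Compound was given orally at 25, 50 or 100 mg/kg 2 or 4 h before antigen challenge. Some groups also received mepyramine 0.5 mg/kg sc 0.5 h before challenge. D = mean collapse time of treated/untreated controls; M+D = mean collapse time of compound+mepyramine/mepyramine-dosed controls.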

Test [4] concerns Cavia porcellus. Kind of test: Time of dosing of compound before antigen challenge in conscious sensitized guinea pig at 50 mg/kg po dose. The class given is functional. Put shortly:
as §2

In test [5] the test system is Cavia porcellus. Briefly: Mean collapse time after pretreatment with compound divided by mean collapse time of untreated control animals at 50 mg/kg po dose. The test is classed as functional. Put shortly:
as §2

The species entered for test [6] is Homo sapiens. Kind of test: Inhibition of Slow reacting substance of anaphylaxis (SRS-A) mediator release form passively sensitized human lung upon antigen challenge at 10 ug/mL dose. The class given is functional. Put shortly:
(§3)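 Healthy human lung from carcinoma surgery was chopped into 0.5-mm cubes and passively sensitized 18 h at 18 °C with atopic serum from cocksfoot-pollen-allergic patients. Tissue was preincubated 5 min with compound, challenged with pollen extract (0.1 mL, 1000 noon units) and incubated as for guinea pig lung. Supernatant was bioassayed on guinea pig ileum, with mepyramine-treated (0.4 μg/mL) ileum for SRS-A. Values are % inhibition of mediator release.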

The species named for test [7] is Homo sapiens. Kind of test: Inhibition of Histamine mediator release form passively sensitized human lung upon antigen challenge at 1 ug/mL dose. The class given is functional. Put shortly: as §3
Test [8] is filed under the species Homo sapiens. Briefly: Inhibition of Slow reacting substance of anaphylaxis (SRS-A) mediator release form passively sensitized human lung upon antigen challenge at 1 ug/mL dose. The test is classed as functional. Put shortly: as §3
For test [9], the species on record is Cavia porcellus. Kind of test: Inhibition of histamine release from sensitized guinea pig chopped lung upon antigen challenge at 10 ug/mL. The class given is functional. Put shortly:
as §1

The species entered for test [10] is Homo sapiens. Kind of test: Inhibition of Histamine mediator release form passively sensitized human lung upon antigen challenge at 10 ug/mL dose. The class given is functional. A digest of the protocol:
as §3

For test [11], the species on record is Cavia porcellus. Briefly: Inhibition of slow reacting substance of anaphylaxis (SRS-A) release from sensitized guinea pig chopped lung upon antigen challenge. The test is classed as functional. A digest of the protocol: as §1
The species entered for test [12] is Homo sapiens. Kind of test: Inhibition of Slow reacting substance of anaphylaxis (SRS-A) mediator release form passively sensitized human lung upon antigen challenge at 10(ug/mL) dose:
The test is classed as functional. Put shortly:
as §3

The species entered for test [13] is Homo sapiens. Briefly: Inhibition of Histamine mediator release form passively sensitized human lung upon antigen challenge at 10(ug/mL) dose:
The test is classed as functional. A digest of the protocol:
as §3

Test [14] deals with Cavia porcellus. Briefly: Mean collapse time after pretreatment with compound divided by mean collapse time of untreated control animals at 2 mg/kg po dose. The class given is functional.
The test system of test [15] is Cavia porcellus. Kind of test: Time of dosing of compound before antigen challenge in conscious sensitized guinea pig at 2 mg/kg po dose. The class given is functional.
The subject of test [16] is Cavia porcellus. Briefly: Mean collapse time after pretreatment with compound and mepyramine divided by mean collapse time of mepyramine-dosed control animals at 2 mg/kg po dose. The test is classed as functional.
Test [17] deals with Cavia porcellus. Briefly: Mean collapse time after pretreatment with compound and mepyramine divided by mean collapse time of mepyramine-dosed control animals at 100 mg/kg po dose. The test is classed as functional. Put shortly:
as §2

Test [18] has as its system Cavia porcellus. Briefly: Mean collapse time after pretreatment with compound divided by mean collapse time of untreated control animals at 100 mg/kg po dose. The class given is functional. Put shortly: as §2
Test [19] deals with Cavia porcellus. Kind of test: Mean collapse time after pretreatment with compound divided by mean collapse time of untreated control animals at 25 mg/kg po dose. The class given is functional. A digest of the protocol: as §2
Test [20] relates to Cavia porcellus. Briefly: Time of dosing of compound before antigen challenge in conscious sensitized guinea pig at 100 mg/kg po dose. The test is classed as functional. A digest of the protocol:
as §2

Test [21] relates to Cavia porcellus. Kind of test: Effect on bronchospasm in conscious sensitized guinea pig upon antigen challenge (herxheimer) at 25 mg/kg po dose. The class given is functional, Bronchiole. Put shortly: as §2
Test [22] relates to Cavia porcellus. Briefly: Mean collapse time after pretreatment with compound and mepyramine divided by mean collapse time of mepyramine-dosed control animals at 25 mg/kg po dose. The test is classed as functional. A digest of the protocol: as §2
For test [23], the system named is Cavia porcellus. Kind of test: Time of dosing of compound before antigen challenge in conscious sensitized guinea pig at 25 mg/kg po dose. The test is classed as functional. Put shortly: as §2

For the molecule `CCc1ccc(O)c(C(=O)c2ccsc2)c1`, the Inhibition is on record as 37% in [1] and 26% in test [2]. The Activity in test [3] is reported as 2.3; in [5], 0.8. Besides, the Time in [4] (dose 50 mg/kg) came to 2 h.

Consider `CCc1ccc([S+](C)[O-])c(C(=O)c2ccc(C)cc2)c1` (stereo not given), for which the Inhibition was determined as 100% in [6]; 40% in test [2]; 0% in test [7]; 75% in test [8]; 3% in test [9]; 0% in test [10].

For the molecule `CCc1cccc(C(=O)c2ccc(Cl)cc2Cl)c1O`, the Inhibition stood at 100% in test [6]; 44% in [2]; 20% in test [7]; 85% in test [8]; 8% in test [9]; 60% in [10].

Consider `CCc1ccc(O)c(S(=O)(=O)c2ccccc2)c1`, for which, in [11], the Inhibition was determined as 0%.

With `CCc1ccc(O)c(Cc2ccccc2)c1`, the Inhibition is reported as 36% in [2] and 0% in test [9]. Moreover, the Activity in test [3] was 1.6; in test [5], 3.

As to `CCc1ccc(O)c(S(=O)(=O)c2ccc(Cl)cc2)c1`, the Inhibition in [11] stood at 19%.

With `CCc1ccc(SC)c(C(=O)c2ccc(Cl)cc2)c1`, the Inhibition in test [2] worked out at 29%. In addition, the Activity amounted to 2.3 in [3] and 0.6 in test [5].

For `CCc1ccc(O)c(C(=O)c2cccn2C)c1`, the Inhibition in [2] is 0%. The values for the Activity in [3] and in test [5] were 2.3 and 1.2, respectively. In addition, the Time in [4] (dose 50 mg/kg) amounted to 2 h.

With `C=C(c1ccc(C)cc1)c1cc(CC)ccc1O`, the Inhibition came to 84% in [12], 0% in [2] and 0% in test [13]. Further, the Activity in [3] was 3.5; in test [5], 1.

As to `CCc1ccc(OC)c(C(=O)c2ccc([N+](=O)[O-])cc2)c1`, in [2], the Inhibition was 0%. Moreover, the Activity in test [3] is 2.1; in [5] it was 0.8. Further, the Time in [4] (dose 50 mg/kg) worked out at 2 h.

On to `CN1CCC(=C2c3ccccc3CC(=O)c3sccc32)CC1` [KETOTIFEN], for which the Activity was found to be 4.2 in test [14] and 3.1 in [16]. Moreover, the Inhibition in test [6] is given as 100%; in test [2], 38%; in test [7], 0%; in test [8], 51%; in [9] it was 37%; in test [10] it was 23%. Further, the Time in test [15] is 2 h.

Take `CCc1ccc(O)c(C(=O)c2ccc(Cl)cc2)c1`: the Activity in [17] was found to be 1.8; in [18], 1.4; in [19] it was 0.8; in test [22], 2.7. Moreover, the Time in [20] was 2 h. The Inhibition is listed as 100% in test [6]; 51% in test [2]; 0% in test [7]; 74% in test [8]; 3% in test [9]; 0% in [10]. Further, the “Time of dosing before antigen challenge.” value in test [21] was found to be 4 h.

Consider `CCc1ccc(O)c(C(=O)c2ccccc2)c1`, for which the Inhibition in test [2] was 22%. Moreover, the Activity was 1.2 in [3] and 2.5 in [5]. For the same molecule, the Time in test [4] (dose 50 mg/kg) stood at 2 h.

As for `Cc1cccc(C(=O)c2ccc(Cl)cc2)c1O`, the Inhibition in [6] amounted to 100%; in test [2] it was 36%; in test [8], 100%; in [9], 6%; in [10], 0%.

Regarding `CCc1ccc(O)c(C(=O)c2cccs2)c1`, the Inhibition in test [6] stood at 67%; in [2], 59%; in [7], 0%; in test [8], 55%; in test [9], 0%; in [10], 0%. Moreover, the Activity in test [3] stood at 1.6; in test [5], 0.7. Further, the Time in test [4] (dose 50 mg/kg) worked out at 2 h.

For `CCc1ccc(OC)c(C(O)c2ccc(Cl)cc2)c1` (stereo not given), the results for the Activity in test [19] and in [22] were 0.8 and 2.7, respectively. The Inhibition in [2] is recorded as 14%. In addition, the Time in test [4] (dose 25 mg/kg, in the assay text read “at 25 mg/kg po dose” for “at 50 mg/kg po dose”) was found to be 2 h.

In the case of `CCc1ccc(C(=O)c2ccc(F)cc2)c(O)c1`, the Activity in test [17] was found to be 2.3; in test [18] it was 1.2; in test [3], 2.8; in test [5] it was 1.3. Besides, in test [20], the Time is 2 h. Also, the Inhibition in test [2] was 5%.

With `CCc1ccc([S+](C)[O-])c(C(=O)c2ccc(F)cc2)c1` (stereo not given), the Inhibition in test [2] is on record as 42%; in test [9], 9%.

For the molecule `CCc1ccc([S+](C)[O-])c(C(=O)c2ccc(Cl)cc2)c1` (stereo not given), the Inhibition worked out at 36% in [2] and 1% in [9].

For `Cc1ccc(O)c(/C(=N\O)c2ccc(Cl)cc2)c1`, the Inhibition in [2] worked out at 32%; in test [9] it was 25%.

In the case of `CCc1ccc(O)c([S+]([O-])c2ccc(Cl)cc2)c1` (stereo not given), the Activity is 1.3 in test [19], 1.7 in test [3], 1.7 in test [22] and 1 in [5]. The Inhibition was determined as 99% in [6]; 48% in test [2]; 0% in test [7]; 69% in test [8]; 26% in test [9]; 31% in test [10]. Besides, the Time in [4] (dose 50 mg/kg) stood at 2 h; in [23], 4 h.

Turning to `CCc1ccc(O)c(C(=O)c2ccco2)c1`, the figures for the Inhibition in test [2] and in test [9] were 32% and 0%, respectively.

Take `CCc1ccc(O)c(/C(=N/O)c2ccc(Cl)cc2)c1`: the Inhibition was 91% in test [6]; 51% in [2]; 0% in [7]; 93% in [8]; 28% in [9]; 0% in test [10].

In the case of `CCc1ccc(C(O)c2ccc(F)cc2)c(O)c1` (stereo not given), the Inhibition in test [2] came out at 34%; in test [9], 5%.

On to `CCc1cccc(C(=O)c2ccccc2)c1O`, for which the Inhibition was found to be 37% in [2] and 92% in test [9].

For `Cc1cccc(/C(=N/O)c2ccccc2)c1O`, the Inhibition in test [6] is given as 62%; in [2], 0%; in test [7], 8%; in [8], 39%; in [10] it was 15%.

As for `CCc1ccc(O)c(Cc2ccc(Cl)cc2)c1`, the results for the Inhibition in test [2] and in test [9] were 39% and 17%, respectively.

One may read the Inhibition as the relative decrease from the control value, in per cent.

(Values after ChEMBL document CHEMBL1123797, “Antianaphylactic benzophenones and related compounds” (1987).)
